CHO parental Ca = ATP-evoked calcium signal inhibitors, parental CHO, primary screen, counter-screen for OX1R antagonist project, cell-based, fluorescence, Fluo-8 calcium dye; actives 0.63% (n = 330,000); AID 463079, 2010; inhibition, % at 5.6 µM; parental CHO-K1, ATP-induced calcium, Fluo-8 fluorescence;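 active = inhibition above that plate's mean sample inhibition plus 3 SD, cut at about 26% in these data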;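 also: 0% = ATP-challenged DMSO wells and 100% = DMSO wells without ATP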
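Assay system: parental CHO cells; Read-out basis: percent inhibition of ATP-evoked calcium rise, normalized to controls; Benchmarks: ATP and no-ATP DMSO wells; Compound dosing: single nominal dose of 5.6 µM per compound; Signal: Fluo-8 calcium dye fluorescence; Also added: ATP as calcium-mobilizing challenge; Repeats: singlicate.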
GPR7 antag = GPR7 receptor antagonists, primary screen, cell-based, fluorescence, single concentration; inhibition, % at 4.4 µM; actives 1.1% (n = 290,000); GPR7-expressing cells, fluorescence antagonist assay; Neuropeptides B/W receptor type 1 (Homo sapiens), P48145; AID 1861, 2009; in the data active = inhibition above about 16%, passing the limit was not always enough;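 also: cells stimulated with the agonist NPW; 0% = agonist with vehicle and 100% = vehicle without agonist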
OX1R antag-1 = antagonists of human orexin 1 receptor (OX1R); Orexin/Hypocretin receptor type 1 (Homo sapiens), O43613; inhibition, % at 6.6 µM; actives 1.8% (n = 330,000); OX1R-expressing cells, FRET antagonist read-out; in the data active = inhibition mostly above about 38%, no sharp cut-off; inactive = mostly below about 40%;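 also: 0% = agonist challenge alone and 100% = reference antagonist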
Target sequence (O43613 whole entry, looked up): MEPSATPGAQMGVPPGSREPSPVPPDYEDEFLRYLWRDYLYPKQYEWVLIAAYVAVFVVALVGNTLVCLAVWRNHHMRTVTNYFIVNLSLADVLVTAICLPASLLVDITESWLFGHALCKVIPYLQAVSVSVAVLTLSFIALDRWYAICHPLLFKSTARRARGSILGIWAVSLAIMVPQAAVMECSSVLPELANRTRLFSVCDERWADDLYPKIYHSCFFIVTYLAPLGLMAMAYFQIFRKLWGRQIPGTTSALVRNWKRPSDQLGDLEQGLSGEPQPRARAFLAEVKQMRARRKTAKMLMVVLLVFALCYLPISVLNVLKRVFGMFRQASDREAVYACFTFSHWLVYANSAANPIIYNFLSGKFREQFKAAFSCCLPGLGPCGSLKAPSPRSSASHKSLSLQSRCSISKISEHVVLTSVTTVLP
TAAR1 agonist = human TAAR1 agonists, primary screen, Fluo-8 calcium fluorescence, CHO RD-HGA16 cells; Trace amine-associated receptor 1 (Homo sapiens), Q96RJ0; vehicle wells 0%, saturating PEA agonist 100%; activation, % at 3 µM; actives 0.99% (n = 360,000); AID 624467, 2012;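 active = activation above the mean activation of all test compounds in the run plus 3 SD, cut at about 38% in these data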
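Test system: RD-HGA16 (CHO) cells co-expressing Gα16 and hTAAR1; dosing: one-point dosing at 3 µM (nominal); timing: 17-24 h seeding, 75 min 37 °C dye, 30 min RT; signal: kinetic Fluo-8 calcium fluorescence; read-out basis: % activation relative to PEA EC100 response; controls: DMSO and PEA EC100; replicates: n 1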
TAAR1 antag = human TAAR1 antagonists, primary screen, Fluo-8 calcium fluorescence, CHO RD-HGA16 cells; actives 1.5% (n = 360,000); inhibition, % at 3 µM; AID 624466, 2012; Trace amine-associated receptor 1 (Homo sapiens), Q96RJ0; antagonist;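 active = inhibition above a per-plate cutoff, the mean inhibition of test compounds on that plate plus 3 SD, cut at about 49% in these data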;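 also: 0% = DMSO plus EC80 beta-PEA response and 100% = DMSO alone without agonist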
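Test system: CHO RD-HGA16 cells bearing hTAAR1 | Reagent: β-PEA, EC80 | Compound dosing: 3 µM, single point | Schedule: Dye loading 75 min at 37 °C, then 30 min room temperature | Signal: Calcium fluorescence with Fluo-8 | Evaluation: Percent inhibition of PEA-evoked calcium signal, max/basal emission ratio | Control set: DMSO-only wells and EC80 β-PEA-stimulated wells | Repeats: Singlicate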
OX1R antag-2 = OX1R (HCRTR1) antagonists, primary screen, fluorescence, CHO/OX1R cells, Fluo-8 calcium, orexin A; Orexin/Hypocretin receptor type 1 (Homo sapiens), O43613; Fluo-8 calcium fluorescence; inhibition, % at 5 µM; actives 0.43% (n = 330,000); AID 434989, 2010;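 active = inhibition above its plate's threshold, mean inhibition of all tested compounds on the plate plus 3 SD, cut at about 37% in these data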;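 also: 0% = orexin A challenge wells and 100% = SB-334867-A antagonist wells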
GPR7 antag conf = GPR7 receptor antagonists, confirmation, cell-based, fluorescence, single concentration; shares compounds with GPR7 antag; GPR7-expressing cells, calcium fluorescence antagonist mode; inhibition, % at 4.4 µM; actives 52% (n = 2,400); AID 1952, 2009; in the data active = inhibition above about 24%;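 also: stimulated with the GPR7 agonist NPW; 0% = agonist plus vehicle and 100% = vehicle alone without agonist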
MCHR1 antagonist = MCHR1 antagonists in cells, counter-screen for GPR7 antagonist project, cell-based, fluorescence, human; shares compounds with GPR7 antag; MCHR1-expressing cells, fluorescence antagonist assay; inhibition, % at 4.4 µM; actives 62% (n = 2,400); AID 2148, 2009; in the data active = inhibition above about 22%;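 also: 0% = vehicle with agonist and 100% = vehicle without agonist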
* = called active by the depositor; / = no result shown. Shown are actives, neighbours in structure and some others; about 4.5% of the full set was active somewhere.

SMILES	CHO parental Ca	GPR7 antag	OX1R antag-1	TAAR1 agonist	TAAR1 antag	OX1R antag-2	GPR7 antag conf	MCHR1 antagonist
CC(Sc1nnc(-c2cccs2)n1Cc1ccccc1)C(=O)NCc1ccc2c(c1)OCO2 (stereo unspecified)	-13	26*	19	16	10	-12	19	19
CC(O)(c1ccc(F)c(F)c1)c1nc(-c2cccc(C#N)c2)cs1 (stereo unspecified)	/	/	/	0	21	/	/	/
Cc1ccc(C(=O)NNC(=O)c2ccncc2)cc1[N+](=O)[O-]	-3	/	9	0	-3	-6	/	/
Nc1c(C(=O)O)sc2nc(-c3ccccc3)c3c(c12)CCCC3	-9	-7	5	0	1	-17	/	/
COc1ccc(C2Nc3ccccc3C(=O)N2Cc2ccco2)cc1COc1ccc(F)cc1 (stereo unspecified)	1	27*	18	-3	18	-12	29*	25*
CCOC(=O)CNC(=O)N(CCOC)CC1CCCN(C2Cc3ccccc3C2)C1 (stereo unspecified)	-17	-14	14	-1	-3	-27	/	/
CCCCCCCC(=O)N/N=C/c1ccc([N+](=O)[O-])o1	-2	-7	37	0	4	-21	/	/
COc1ccc(CNC(=O)C2CCCN(S(=O)(=O)c3cnc[nH]3)C2)cc1 (stereo unspecified)	0	29*	15	0	2	-11	-12	-8
COc1ccccc1/C=C(/C#N)C(=O)O	/	17	/	4	1	/	-24	16
CC(O)CN(C)CC/C=C1/c2ccccc2CSc2ccccc21 (stereo unspecified)	-16	22*	22	-2	8	-15	17	18
COc1ccc(-c2n[nH]c(C(F)(F)F)c2-c2cc3ccccc3o2)c(O)c1	78*	29*	2	7	-16	52*	32*	71*
Cc1c(Cl)cccc1N(CC(=O)NC1CCCCC1)S(C)(=O)=O	-16	-7	5	0	-19	-31	/	/
CC(NCc1cc(Br)ccc1OCC(N)=O)C12CC3CC(CC(C3)C1)C2 (stereo unspecified)	-27	27*	3	27	33	-49	28*	35*
O=C1NC(=O)C(=C2CCOC2=O)N1	/	/	/	2	5	/	/	/
CC(Sc1nnc2ccccn12)C(N)=O (stereo unspecified)	11	25*	11	1	-14	13	-6	-5
CCCc1noc2c1/C(=N\O)CC(c1ccccc1)C2 (stereo unspecified)	9	23*	29	-2	-6	-2	41*	23*
Cc1ccc(C(CNS(=O)(=O)c2cc(F)ccc2F)N2CCN(C)CC2)cc1 (stereo unspecified)	/	/	/	3	2	/	/	/
Cc1cc(C(=O)N2CCC(Cc3ccccc3)CC2)c(C)o1	-7	28*	6	1	3	5	27*	33*
COc1ccc(C(CNC(=O)COc2cccc(C)c2)N2CCCC2)cc1 (stereo unspecified)	-24	/	10	-2	-3	-35	/	/
Fc1ccc(C2CCCCN2Cc2nc(CC3CC3)no2)cc1 (stereo unspecified)	-11	-6	5	11	3	-8	/	/
COc1ccc(C2=NS(=O)(=O)N(C)C(C(=O)N3CCC(C)CC3)=C2)cc1	2	9	14	1	-6	-16	/	/
Cc1ccc(-c2ocnc2C(=O)N2CCN(C(=O)c3cccs3)CC2)cc1	-16	28*	22	1	-20	-10	21	7
FC(F)(F)c1cccc(Cn2c3[n+](c4ccc(C(F)(F)F)cc42)CCCCC3)c1	-31	24*	17	1	-24	-13	24*	18
